Published values collected from several papers.
Compare with care: the assays were run in different laboratories.
Target: Serine/threonine-protein kinase Nek6 (NEK6, Homo sapiens, UniProt Q9HC98)

CO[C@@H](C)c1c(Nc2ccc([C@H](N(C)C(=O)C3CCS(=O)(=O)CC3)C(F)(F)F)cc2)cnc2cc(Cl)nn12 — remaining binding (cell-free assay, competition with immobilised ligand; 1 µM): 97%
O=C1Nc2ccc(Cl)cc2C1=Cc1cc(Cl)c(O)c(Cl)c1 — remaining signal (cell-free assay; 0.5 µM): 104%
COc1cc(/C=C/C(=O)CC(=O)/C=C/c2ccc(O)c(OC)c2)ccc1O — activity vs control (enzyme activity, inhibitor; 1 µM): 97%
FC(F)(F)Oc1cccc(-c2cnc3ccc(-c4ccncc4)nn23)c1 — activity vs control (enzyme activity, inhibitor, radiometric; 5 µM): 93%
CCN(CC)CCNC(=O)c1c(C)[nH]c(/C=C2\C(=O)Nc3ccc(F)cc32)c1C — inhibition (enzyme activity, inhibitor; 10 µM): -9%
COc1cc2ncnc(Nc3ccc(Oc4ccccc4)cc3C)c2cc1OC — inhibition (enzyme activity, inhibitor; 1 µM): -8%
CNC(=O)c1cc(Oc2ccc(NC(=O)Nc3ccc(Cl)c(C(F)(F)F)c3)cc2)ccn1 — inhibition (enzyme activity, inhibitor; 10 µM): -16%
CCCCN(CCCC)C(=O)CN1C[C@H](c2cc(OC)c3c(c2)OCO3)[C@@H](C(=O)O)[C@@H]1CC(C)(C)CCC — remaining binding (cell-free assay, competition with immobilised ligand; 1 µM): 100%
O=C1NC(=O)c2cc(Nc3ccc(F)cc3)c(Nc3ccc(F)cc3)cc21 — remaining signal (cell-free assay; 0.5 µM): 109%
Cc1cc(-n2nc(Cc3cc(F)cc(C(F)(F)F)c3)nc2C)ccc1C(N)=O — remaining binding (cell-free assay, competition with immobilised ligand; 1 µM): 95%
Nc1ncnc2occ(-c3ccc(NC(=O)Nc4cc(C(F)(F)F)ccc4F)cc3)c12 — remaining signal (cell-free assay, inhibitor; 20 µM): 0.15%
Cc1ccc(NC(=O)c2ccc(C)c(C(F)(F)F)c2)cc1C#Cc1nn(C2CCC(O)CC2)c2ncnc(N)c12 (stereo not shown) — remaining signal (cell-free assay; 10 µM): 98%
Cn1cc(Cl)c2c(Oc3c(F)cc(Nc4cc(Cl)nc(N)n4)cc3F)ccnc21 — remaining binding (cell-free assay, competition with immobilised ligand; 0.1 µM): 100%
